We go through 57 sequences from the array DNA melting data of Ke et al. (doi:10.1101/2024.01.08.574731).

Data set [1] in a line: folding enthalpy; higher = less favourable; fluorescence melt of hairpins on a sequencing array, two-state fit. To be noted: sodium 0.088 M. The method in brief:
(§1)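 With Cy3 and quencher oligos annealed, library hairpins on a sequenced MiSeq flow cell were imaged for Cy3 fluorescence in 50 mM Na-HEPES pH 8.0, 25 mM NaCl, in 2.5 °C steps up to 60 °C. Melting temperature and folding enthalpy were derived from bootstrapped two-state fits of signals normalised to pre-quench Cy3 and to control constructs. Four replicates were combined by inverse variance, with fitted temperatures raised by 9.35 °C to match UV melts.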

Data set [2] can be described thus: melting temperature; fluorescence melt of hairpins on a sequencing array, two-state fit, raised by 9.35 °C to match UV melts. To be noted: sodium 0.088 M. Put shortly:
as §1

Turning to GATCTGGCGCAGATC ((((((...)))))), the folding enthalpy in data set [1] is -27.4 kcal/mol. For the same sequence, in data set [2], the Tm was determined as 47.5 °C.
In the same order, the values of GATCTGGCGCCAGATC ((((((....)))))) are -47.8 kcal/mol and 60.5 °C.
As for GATCTGGCTTCAGATC ((((((....)))))), the folding enthalpy in data set [1] was -37.8 kcal/mol. In data set [2], the Tm came to 50.6 °C.
As for GATCTGGGAAACCAGATC (((((((....))))))), in data set [1], the folding enthalpy was -45.4 kcal/mol. Moreover, in data set [2], the Tm amounted to 58.5 °C.
GATCTGGGAAACCAGGTC ((.((((....)))).)): the folding enthalpy in data set [1] was -25 kcal/mol. Further, in data set [2], the Tm amounted to 48.4 °C.
For GATCTGGGAGCAGATC ((((((....)))))), in that order: -35.4 kcal/mol and 53.8 °C.
In the same order, the values of GATCTGGGATCAGATC ((((((....)))))) are -40.7 kcal/mol and 53.3 °C.
As to GATCTGGGCCCAGATC ((((((....)))))), in data set [1], the folding enthalpy is -56.3 kcal/mol. Moreover, the Tm in data set [2] was found to be 58.9 °C.
As for GATCTGGTAACAGATC ((((((....)))))), the folding enthalpy in data set [1] is -27 kcal/mol. In addition, the Tm in data set [2] came to 60.5 °C.
GATCTGGTGCAGATC ((((((...)))))): the folding enthalpy in data set [1] was -31.1 kcal/mol. For the same sequence, in data set [2], the Tm came out at 49.5 °C.
Take GATCTGGTTTCAGATC ((((((....)))))): in data set [1], the folding enthalpy is -35.9 kcal/mol. In data set [2], the Tm is 51.1 °C.
Take GATCTGTAACAGATC ((((((...)))))): the folding enthalpy in data set [1] is -33.5 kcal/mol. In addition, in data set [2], the Tm was found to be 48.6 °C.
For GATCTGTAGCAGATC ((((((...)))))), the folding enthalpy in data set [1] was -37.4 kcal/mol. The Tm in data set [2] is 47.3 °C.
Turning to GATCTGTCATCAGATC ((((((....)))))), in data set [1], the folding enthalpy was -38.1 kcal/mol. In data set [2], the Tm was 50.1 °C.
For GATCTGTCGGCAGATC ((((((....)))))), in data set [1], the folding enthalpy was -45.6 kcal/mol. Further, the Tm in data set [2] was found to be 51.1 °C.
In the same order, the values of GATCTGTCGTCAGATC ((((((....)))))) are -37.6 kcal/mol and 50.5 °C.
Take GATCTGTCTCAGATC ((((((...)))))): in data set [1], the folding enthalpy was -28.1 kcal/mol. Also, the Tm in data set [2] was found to be 49.3 °C.
Consider GATCTGTCTCCAGATC ((((((....)))))), for which, in data set [1], the folding enthalpy was -45.9 kcal/mol. For the same sequence, in data set [2], the Tm was found to be 48.4 °C.
As to GATCTGTGACCAGATC ((((((....)))))), the folding enthalpy in data set [1] was -36.5 kcal/mol. Further, in data set [2], the Tm is 47.8 °C.
In the same order, the values of GATCTGTGATCAGATC ((((((....)))))) are -34 kcal/mol and 49.2 °C.
In the case of GATCTGTGCCAGATC ((((((...)))))), the folding enthalpy in data set [1] was -38 kcal/mol. The Tm in data set [2] is 51.1 °C.
For GATCTGTGCGCAGATC ((((((....)))))), in that order: -47.1 kcal/mol and 57 °C.
As to GATCTGTGGACAGATC ((((((....)))))), in data set [1], the folding enthalpy was -45.1 kcal/mol. Besides, in data set [2], the Tm came out at 53.2 °C.
Take GATCTGTGTTCAGATC ((((((....)))))): the folding enthalpy in data set [1] was -34.2 kcal/mol. Moreover, the Tm in data set [2] turned out to be 51.7 °C.
On to GATCTGTTAGCAGATC ((((((....)))))), for which the folding enthalpy in data set [1] is -42.9 kcal/mol. In addition, the Tm in data set [2] came to 52.3 °C.
Turning to GATCTGTTCCCAGATC ((((((....)))))), the folding enthalpy in data set [1] was -33.7 kcal/mol. Further, the Tm in data set [2] came to 48.6 °C.
With GATCTGTTTACAGATC ((((((....)))))), in data set [1], the folding enthalpy is -44.4 kcal/mol. Further, the Tm in data set [2] stood at 58.6 °C.
For the sequence GATCTTAAAAAAGATC ((((((....)))))), the folding enthalpy in data set [1] was -20.3 kcal/mol. For the same sequence, the Tm in data set [2] stood at 33.7 °C.
On to GATCTTAAAGAAGATC ((((((....)))))), for which, in data set [1], the folding enthalpy was -16.8 kcal/mol. Moreover, in data set [2], the Tm came to 34.8 °C.
Regarding GATCTTAACAAAGATC ((((((....)))))), the folding enthalpy in data set [1] was -33 kcal/mol. Further, in data set [2], the Tm was 42.5 °C.
GATCTTACATAAGATC ((((((....)))))): the folding enthalpy in data set [1] is -35.9 kcal/mol. Further, the Tm in data set [2] was found to be 43.1 °C.
GATCTTACCTAAGATC ((((((....)))))): the folding enthalpy in data set [1] was -40.2 kcal/mol. In data set [2], the Tm amounted to 45 °C.
In the same order, the values of GATCTTACGAAGATC ((((((...)))))) are -34.6 kcal/mol and 42.9 °C.
Take GATCTTACGCAAGATC ((((((....)))))): the folding enthalpy in data set [1] was -31.1 kcal/mol. Also, in data set [2], the Tm amounted to 42.9 °C.
On to GATCTTACTCAAGATC ((((((....)))))), for which the folding enthalpy in data set [1] is -33.5 kcal/mol. Further, in data set [2], the Tm worked out at 42.3 °C.
In the same order, the values of GATCTTACTTAAGATC ((((((....)))))) are -35.6 kcal/mol and 44.1 °C.
Consider GATCTTAGTTAAGATC ((((((....)))))), for which the folding enthalpy in data set [1] is -34.9 kcal/mol. Also, in data set [2], the Tm came out at 44.1 °C.
For GATCTTATACAAGATC ((((((....)))))), in that order: -33.8 kcal/mol and 42.6 °C.
Take GATCTTATCAAAGATC ((((((....)))))): in data set [1], the folding enthalpy is -33.1 kcal/mol. In addition, the Tm in data set [2] is 44.2 °C.
As to GATCTTATCTAAGATC ((((((....)))))), the folding enthalpy in data set [1] is -41.9 kcal/mol. In addition, the Tm in data set [2] was 45.2 °C.
Turning to GATCTTATGAAGATC ((((((...)))))), in data set [1], the folding enthalpy is -28.1 kcal/mol. Besides, the Tm in data set [2] was determined as 42.4 °C.
In the same order, the values of GATCTTCAAGAAGATC ((((((....)))))) are -33.5 kcal/mol and 46 °C.
As to GATCTTCACAAGATC ((((((...)))))), the folding enthalpy in data set [1] was -28.7 kcal/mol. Further, in data set [2], the Tm turned out to be 45.8 °C.
In the case of GATCTTCCACAAGATC ((((((....)))))), the folding enthalpy in data set [1] was -35.2 kcal/mol. Moreover, in data set [2], the Tm was found to be 41.5 °C.
In the case of GATCTTCCATAAGATC ((((((....)))))), the folding enthalpy in data set [1] is -33.9 kcal/mol. In addition, the Tm in data set [2] is 43.4 °C.
As to GATCTTCGAAAGATC ((((((...)))))), the folding enthalpy in data set [1] was -21.4 kcal/mol. For the same sequence, the Tm in data set [2] was found to be 39.9 °C.
In the same order, the values of GATCTTCGGAAGATC ((((((...)))))) are -33.3 kcal/mol and 41.9 °C.
In the case of GATCTTCTCAAGATC ((((((...)))))), the folding enthalpy in data set [1] is -33.3 kcal/mol. For the same sequence, in data set [2], the Tm was 46.7 °C.
GATCTTCTCTAAGATC ((((((....)))))): in data set [1], the folding enthalpy was -35 kcal/mol. Further, the Tm in data set [2] worked out at 42.8 °C.
With GATCTTGAGGAAGATC ((((((....)))))), the folding enthalpy in data set [1] is -24.9 kcal/mol. Further, the Tm in data set [2] stood at 36.8 °C.
As for GATCTTGAGTAAGATC ((((((....)))))), the folding enthalpy in data set [1] was -25.4 kcal/mol. Further, the Tm in data set [2] turned out to be 40.4 °C.
Consider GATCTTGATTAAGATC ((((((....)))))), for which, in data set [1], the folding enthalpy was -26.6 kcal/mol. For the same sequence, the Tm in data set [2] came out at 41.8 °C.
GATCTTGCACAAGATC ((((((....)))))): in data set [1], the folding enthalpy was -33.4 kcal/mol. Besides, in data set [2], the Tm was 50.8 °C.
In the same order, the values of GATCTTGCCAAAGATC ((((((....)))))) are -39 kcal/mol and 55 °C.
With GATCTTGCCTAAGATC ((((((....)))))), the folding enthalpy in data set [1] is -39.2 kcal/mol. Besides, the Tm in data set [2] amounted to 48.2 °C.
With GATCTTGCGGAAGATC ((((((....)))))), the folding enthalpy in data set [1] was -36 kcal/mol. Moreover, the Tm in data set [2] was 42.7 °C.
As to GATCTTGCTTAAGATC ((((((....)))))), the folding enthalpy in data set [1] was -38 kcal/mol. In addition, the Tm in data set [2] came out at 44 °C.
